# TRPC4 PAM: positive allosteric modulators of TRPC4, primary screen, cell-based, mouse TRPC4beta, HEK293 mu-opioid, Fluo-4 calcium; Short transient receptor potential channel 4 (Mus musculus), Q9QUQ5; DAMGO EC20, Fluo-4 Ca2+ flux; hits give high values; B-score at 10 µM; AID 2227, 2009; actives 0.42% (n = 310,000);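 active = B-score of calcium response area above 5 SD of library B-scores, with initial fluorescence ratio within 5 SD of library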;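 note: B-score of integrated fluorescence ratio over time as area under calcium response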
# Kir21 inh: inhibitors of mouse Kir2.1 inward-rectifier potassium channel; Inward rectifier potassium channel 2 (Mus musculus), P35561; HEK293-Kir2.1, FluxOR thallium flux fluorescence; hits give low values; B-score at 10 µM; actives 0.85% (n = 310,000); AID 1672, 2009;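 active = fluorescence ratio B-score at or below minus 3 SD of library scores, with starting-brightness B-score within 2 SD, cut at about -4.2 in these data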;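 note: channel flux triggered by added potassium and thallium sulfate stimulus; B-score of peak minus minimum fluorescence over baseline after thallium stimulus; more negative B-score means stronger Kir2.1 block with less thallium influx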
# TRPC4 block: inhibitors of mouse TRPC4 channel, primary screen, Fluo4 calcium, HEK293 TRPC4beta/mu-opioid cells | Short transient receptor potential channel 4 (Mus musculus), Q9QUQ5 | DAMGO-evoked Fluo4 calcium flux; hits give low values | B-score at 10 µM | actives 0.39% (n = 300,000) | AID 2247, 2010;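 active = B-score over 3 SD under the library average, no early fluorescence shift, positive overall ratio signal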
#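 Signal: kinetic Fluo4 fluorescence imaging of calcium influx. Material: stable TRPC4beta/mu-opioid receptor HEK293 cells. Probe or stimulus: DAMGO in two steps, submaximal then maximal.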
# TRPC6 activator: mouse TRPC6 channel activators, primary screen, cell-based, HEK293, membrane potential dye; HEK293-TRPC6 membrane potential dye fluorescence; hits give high values; B-score at 10 µM; actives 0.13% (n = 310,000); AID 2550, 2010;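 active = B-score of the integrated fluorescence ratio above library mean plus 3 SD, and starting fluorescence ratio within library mean plus 5 SD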;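 note: higher score means more depolarization so channel activation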
# TRPC4 agonist: activators of mouse TRPC4 channel, primary screen, Fluo4 calcium, HEK293 TRPC4beta/mu-opioid cells; actives 0.49% (n = 310,000); Fluo4 calcium fluorescence; hits give high values; Short transient receptor potential channel 4 (Mus musculus), Q9QUQ5; B-score at 10 µM;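 active = B-score above 5 SD of library B-scores, and initial fluorescence ratio not above library mean plus 5 SD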;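 note: positive B-score marks a calcium rise read as TRPC4 activation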
#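 Material: HEK293 stable line with TRPC4beta plus mu-opioid receptor; technique: Fluo4 calcium-sensitive dye fluorescence, kinetic, 1 Hz baseline; timing: Fluo4 dye loading 45 min at room temperature, 110 s recording; controls: assay buffer as low control, maximal DAMGO as high control; read-out: integrated baseline-normalised fluorescence ratio, converted to per-well B score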
# TRPC6 inh: mouse TRPC6 channel inhibitors, primary screen, cell-based, HEK293, membrane potential dye | actives 1.1% (n = 310,000) | AID 2553, 2010 | ACh-evoked depolarization; hits give low values | B-score at 10 µM | Short transient receptor potential channel 6 (Mus musculus), Q61143;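 active = B-score under library mean minus 3 SD, initial fluorescence not abnormally high, positive integrated signal ratio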;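 note: B-score derived from integrated fluorescence ratio over the kinetic read; more negative B-score means stronger inhibition of depolarization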
# Starred values were filed as active, the others as inactive; i = inactive. In the library only some 2.9% were active in any assay of this set; here they are far more common.
SMILES,TRPC4 PAM,Kir21 inh,TRPC4 block,TRPC6 activator,TRPC4 agonist,TRPC6 inh
COC(=O)C1=C(C)N(CC2CC2)C(=NCc2cccc(Cl)c2)N[C@H]1c1ccccc1,i,-4.6*,i,i,i,i
O=C(CSc1nnc(-c2ccccc2)o1)c1ccc2c(c1)OCCO2,i,0.97,-6*,i,i,i
Cc1ccc(CN2CCCC(CO)(Cc3ccccc3C)C2)s1 (configuration not stated),i,-4.4*,i,i,i,i
N=c1c(C(=O)NCc2ccc(F)cc2)cc2c(=O)n3ccccc3nc2n1Cc1ccco1,15*,2,i,i,i,i
Cc1ccc(C2(O)CN(c3ccccc3)C3=[N+]2CCS3)cc1 (configuration not stated),i,-0.46,-7*,i,43*,i
Cc1sc2ncnc(NCC(O)c3ccccc3)c2c1C (configuration not stated),i,0.22,i,i,i,i
COc1ccc(CCNC(=O)c2c(-c3ccccc3)noc2C)cc1OC,i,-0.5,i,i,i,i
CCOC(=O)c1ccc2ncc(C(=O)OCC)c(NCCN3CCOCC3)c2c1,i,-1.6,i,i,i,i
COc1cc(OC)cc(C(=O)NCCCN2CCN(CCCNC(=O)c3cc(OC)cc(OC)c3)CC2)c1,i,-1.1,i,i,119*,i
CCOC(=O)c1oc2ccccc2c1COC(=O)CNC(=O)c1cccc(C)c1,i,-0.07,i,i,i,i
COc1ccc(C(=O)N2CCNC(=O)C2CC(=O)Nc2cc(Cl)ccc2OC)cc1 (configuration not stated),i,0.44,i,i,i,i
COc1ccccc1-n1c(SCC(=O)O)nc2c(sc(=S)n2-c2ccccc2C)c1=O,i,0.53,i,i,i,i
CCN(CC)CCn1c2ccccc2c2n[nH]c(=S)nc21,i,1,i,i,63*,i
COc1cccc(C2CNC3(CCCC(C)C3)c3[nH]c4ccccc4c32)c1OC (configuration not stated),i,-4.5*,i,i,i,i
c1ccc(CSc2nnc(-c3cccs3)n2Cc2ccco2)cc1,i,-7.7*,i,i,i,i
CC(=O)c1ccc(NC(=O)CC(C)S(=O)(=O)c2ccc3c(c2)CCN3C(C)=O)cc1 (configuration not stated),i,0.38,i,i,i,i
CN(c1ccccc1)S(=O)(=O)c1ccc(NC(=O)c2ccccc2)cc1,i,-0.78,i,i,i,i
COCc1cc(C)nc2sc(C(=O)Nc3cccc(OC)c3)c(N)c12,i,-0.84,i,i,i,i
O=C1OCCC1Sc1nnnn1-c1ccc(Cl)cc1 (configuration not stated),i,-0.96,i,i,i,i
C[C@@H](C(=O)N1CCN(Cc2ccc3c(c2)OCO3)CC1)n1nnc2ccccc2c1=O,i,-0.43,i,i,i,i
c1ccc(C[C@H]2CNCCN2CC2CCCCC2)cc1,i,-0.48,i,i,i,i
COc1ccc(/C=N/NC(=O)c2ccc(F)cc2)cc1CN1CCc2cc(OC)c(OC)cc2C1C (configuration not stated),i,-0.15,-6*,i,i,i
Cn1c(CN2CCN(c3cccc(Cl)c3)CC2)nc2ccccc21,i,-1.7,i,i,84*,i
